Measured values taken from ChEMBL document CHEMBL3596093, “Synthesis and antimicrobial evaluation of 5-aryl-1,2,4-triazole-3-thione derivatives containing a rhodanine moiety” (2015).

Columns and labels:
Staphylococcus aureus [1] = assay: Antibacterial activity against Staphylococcus aureus RN4220 after 24 hrs by two-fold serial dilution method; format: functional; conditions: RN4220, 24 h
In short: (§1)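 Broth microdilution MIC. Bacteria grown to mid-log phase in Mueller-Hinton broth, diluted 1000-fold, about 10^5 CFU/mL. Compounds from DMSO stocks, two-fold serial dilution from a final 64 µg/mL. Incubation at 37 °C for 24 h. Growth read as absorbance at 630 nm on a microplate reader. Run in triplicate.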

Staphylococcus aureus [2] = assay: Antibacterial activity against Staphylococcus aureus KCTC 209 after 24 hrs by two-fold serial dilution method; format: functional; conditions: KCTC 209, 24 h
In short: (§2)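 Strains grown to mid-log phase in Mueller-Hinton broth, then diluted 1000-fold in the same broth to about 10^5 CFU/mL. Compounds were made up as DMSO stocks and two-fold serially diluted from a final top concentration of 64 µg/mL. Incubation was 37 °C for 24 h. Growth was read as absorbance at 630 nm on a microplate reader. MIC assays were run in triplicate.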

Staphylococcus aureus [3] = assay: Antibacterial activity against Staphylococcus aureus KCTC 503 after 24 hrs by two-fold serial dilution method; format: functional; conditions: KCTC 503, 24 h; in short: as §2
Streptococcus mutans [4] = assay: Antibacterial activity against Streptococcus mutans 3065 after 24 hrs by two-fold serial dilution method; format: functional; conditions: Streptococcus mutans, 3065, 24 h; in short: as §2
Escherichia coli [5] = assay: Antibacterial activity against Escherichia coli KCTC 1924 after 24 hrs by two-fold serial dilution method; format: functional; conditions: KCTC 1924, 24 h; in short: as §2
Escherichia coli [6] = assay: Antibacterial activity against Escherichia coli CCARM 1356 after 24 hrs by two-fold serial dilution method; format: functional; conditions: CCARM 1356, 24 h; in short: as §2
Pseudomonas aeruginosa [7] = assay: Antibacterial activity against Pseudomonas aeruginosa 2742 after 24 hrs by two-fold serial dilution method; format: functional; conditions: Pseudomonas aeruginosa, 2742, 24 h; in short: as §2
Pseudomonas aeruginosa [8] = assay: Antibacterial activity against Pseudomonas aeruginosa 2004 after 24 hrs by two-fold serial dilution method; format: functional; conditions: Pseudomonas aeruginosa, 2004, 24 h; in short: as §2
Salmonella typhimurium = assay: Antibacterial activity against Salmonella typhimurium 2421 after 24 hrs by two-fold serial dilution method; format: functional, Salmonella enterica subsp. enterica serovar Typhimurium; conditions: Salmonella enterica, 2421, 24 h; in short: as §2
Candida albicans = assay: Antifungal activity against Candida albicans 7535 after 24 hrs by two-fold serial dilution method; format: functional; conditions: Candida albicans, 7535, 24 h
Staphylococcus aureus [9] = assay: Bactericidal activity against Staphylococcus aureus RN4220 after 24 hrs by agar plate method; format: functional; conditions: RN4220, 24 h
In short: (§3)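 Samples of 5 µL from MIC wells with no visible growth were plated onto fresh Mueller-Hinton agar and incubated a further 24 h at 37 °C. MBC is the lowest concentration giving no visible colony growth on the agar. Assays were run in triplicate.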

Staphylococcus aureus [10] = assay: Bactericidal activity against Staphylococcus aureus KCTC 503 after 24 hrs by agar plate method; format: functional; conditions: KCTC 503, 24 h
In short: (§4)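 5 µL from each well without visible growth plated on fresh Mueller-Hinton agar, then 37 °C for a further 24 h. MBC is the lowest concentration giving no visible colonies. Run in triplicate.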

Streptococcus mutans [11] = assay: Bactericidal activity against Streptococcus mutans 3065 after 24 hrs by agar plate method; format: functional; conditions: Streptococcus mutans, 3065, 24 h; in short: as §3
Escherichia coli [12] = assay: Bactericidal activity against Escherichia coli KCTC 1924 after 24 hrs by agar plate method; format: functional; conditions: KCTC 1924, 24 h; in short: as §3
Staphylococcus aureus [13] = assay: Ratio of MBC to MIC for Staphylococcus aureus KCTC 503; format: functional
In short: (§5)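 The ratio divides MBC by MIC for the same strain. MIC comes from two-fold broth microdilution in Mueller-Hinton broth (about 10^5 CFU/mL, 37 °C, 24 h, absorbance at 630 nm). MBC comes from subculturing 5 µL from clear wells onto Mueller-Hinton agar for another 24 h at 37 °C, taken as the lowest concentration with no colonies.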

Escherichia coli [14] = assay: Ratio of MBC to MIC for Escherichia coli KCTC 1924; format: functional; in short: as §5
Staphylococcus aureus [15] = assay: Antibacterial activity against methicillin-resistant Staphylococcus aureus CCARM 3167 after 24 hrs by two-fold serial dilution method; format: functional; conditions: CCARM 3167, 24 h; in short: as §1
Staphylococcus aureus [16] = assay: Antibacterial activity against methicillin-resistant Staphylococcus aureus CCARM 3506 after 24 hrs by two-fold serial dilution method; format: functional; conditions: CCARM 3506, 24 h; in short: as §1
Staphylococcus aureus [17] = assay: Antibacterial activity against quinolone-resistant Staphylococcus aureus CCARM 3505 after 24 hrs by two-fold serial dilution method; format: functional; conditions: CCARM 3505, 24 h; in short: as §1
Staphylococcus aureus [18] = assay: Antibacterial activity against quinolone-resistant Staphylococcus aureus CCARM 3519 after 24 hrs by two-fold serial dilution method; format: functional; conditions: CCARM 3519, 24 h; in short: as §1
Staphylococcus aureus [19] = assay: Bactericidal activity against methicillin-resistant Staphylococcus aureus CCARM 3167 after 24 hrs by agar plate method; format: functional; conditions: CCARM 3167, 24 h; in short: as §4
Staphylococcus aureus [20] = assay: Bactericidal activity against methicillin-resistant Staphylococcus aureus CCARM 3506 after 24 hrs by agar plate method; format: functional; conditions: CCARM 3506, 24 h; in short: as §4
Staphylococcus aureus [21] = assay: Bactericidal activity against quinolone-resistant Staphylococcus aureus CCARM 3505 after 24 hrs by agar plate method; format: functional; conditions: CCARM 3505, 24 h; in short: as §4
Staphylococcus aureus [22] = assay: Bactericidal activity against quinolone-resistant Staphylococcus aureus CCARM 3519 after 24 hrs by agar plate method; format: functional; conditions: CCARM 3519, 24 h; in short: as §4
[23] = tested on: Staphylococcus aureus subsp. aureus RN4220; assay: Ratio of MBC to MIC for Staphylococcus aureus RN4220; format: functional; in short: as §5
Staphylococcus aureus [24] = assay: Bactericidal activity against Staphylococcus aureus KCTC 209 after 24 hrs by agar plate method; format: functional; conditions: KCTC 209, 24 h; in short: as §3

Cc1ccccc1-c1n[nH]c(=S)n1/N=C/c1ccc(/C=C2\SC(=S)N([C@@H](Cc3ccccc3)C(=O)O)C2=O)cc1
> 128 µg/mL: MIC (Escherichia coli [6]) | MIC (Pseudomonas aeruginosa [7]) | MIC (Pseudomonas aeruginosa [8]) | MIC (Salmonella typhimurium) | MBC (Staphylococcus aureus [22])
32 µg/mL: MBC (Staphylococcus aureus [10]) | MBC (Staphylococcus aureus [19])
8 µg/mL: MIC (Streptococcus mutans [4])
<=4: Ratio (Staphylococcus aureus [13]) | Ratio (Escherichia coli [14])
16 µg/mL: MIC (Staphylococcus aureus [1]) | MIC (Staphylococcus aureus [3]) | MBC (Streptococcus mutans [11]) | MIC (Staphylococcus aureus [15]) | MIC (Staphylococcus aureus [16]) | MIC (Staphylococcus aureus [17]) | MIC (Staphylococcus aureus [18])
> 64 µg/mL: MIC (Staphylococcus aureus [2]) | MIC (Candida albicans)
64 µg/mL: MIC (Escherichia coli [5]) | MBC (Staphylococcus aureus [9]) | MBC (Escherichia coli [12]) | MBC (Staphylococcus aureus [20]) | MBC (Staphylococcus aureus [21])

O=C(O)[C@H](Cc1ccccc1)N1C(=O)/C(=C/c2ccc(/C=N/n3c(-c4cccc(Br)c4)n[nH]c3=S)cc2)SC1=S
<=4: Ratio (Staphylococcus aureus [13]) | Ratio (Escherichia coli [14])
64 µg/mL: MIC (Staphylococcus aureus [3]) | MIC (Streptococcus mutans [4]) | MIC (Escherichia coli [5]) | MBC (Escherichia coli [12]) | MBC (Staphylococcus aureus [20])
256 µg/mL: MBC (Staphylococcus aureus [9]) | MBC (Staphylococcus aureus [22])
> 128 µg/mL: MIC (Escherichia coli [6]) | MIC (Pseudomonas aeruginosa [7]) | MIC (Pseudomonas aeruginosa [8]) | MIC (Salmonella typhimurium) | MBC (Streptococcus mutans [11])
> 64 µg/mL: MIC (Staphylococcus aureus [2]) | MIC (Candida albicans)
16 µg/mL: MIC (Staphylococcus aureus [16]) | MIC (Staphylococcus aureus [17])
128 µg/mL: MBC (Staphylococcus aureus [10]) | MBC (Staphylococcus aureus [19]) | MBC (Staphylococcus aureus [21])
32 µg/mL: MIC (Staphylococcus aureus [1]) | MIC (Staphylococcus aureus [15]) | MIC (Staphylococcus aureus [18])

O=C(O)[C@H](Cc1ccccc1)N1C(=O)/C(=C/c2ccc(/C=N/n3c(-c4ccc(Cl)cc4)n[nH]c3=S)cc2)SC1=S
> 64 µg/mL: MIC (Staphylococcus aureus [2]) | MIC (Candida albicans)
64 µg/mL: MBC (Staphylococcus aureus [19]) | MBC (Staphylococcus aureus [21])
8 µg/mL: MIC (Staphylococcus aureus [1]) | MIC (Staphylococcus aureus [15])
32 µg/mL: MBC (Streptococcus mutans [11])
2: Ratio [23]
> 128 µg/mL: MIC (Escherichia coli [5]) | MIC (Escherichia coli [6]) | MIC (Pseudomonas aeruginosa [7]) | MIC (Pseudomonas aeruginosa [8]) | MIC (Salmonella typhimurium)
128 µg/mL: MBC (Staphylococcus aureus [10]) | MBC (Staphylococcus aureus [20]) | MBC (Staphylococcus aureus [22])
16 µg/mL: MIC (Staphylococcus aureus [3]) | MIC (Streptococcus mutans [4]) | MBC (Staphylococcus aureus [9]) | MIC (Staphylococcus aureus [16]) | MIC (Staphylococcus aureus [17]) | MIC (Staphylococcus aureus [18])

O=C1NC(=S)S/C1=C\c1ccc(/C=N/n2c(-c3ccccc3)n[nH]c2=S)cc1
128 µg/mL: MBC (Escherichia coli [12])
32 µg/mL: MIC (Staphylococcus aureus [1]) | MIC (Staphylococcus aureus [3]) | MIC (Escherichia coli [5]) | MIC (Staphylococcus aureus [15]) | MIC (Staphylococcus aureus [16]) | MIC (Staphylococcus aureus [17]) | MIC (Staphylococcus aureus [18])
> 128 µg/mL: MIC (Escherichia coli [6]) | MIC (Pseudomonas aeruginosa [7]) | MIC (Pseudomonas aeruginosa [8]) | MIC (Salmonella typhimurium) | MBC (Streptococcus mutans [11])
16 µg/mL: MIC (Streptococcus mutans [4])
> 256 µg/mL: MBC (Staphylococcus aureus [9]) | MBC (Staphylococcus aureus [24]) | MBC (Staphylococcus aureus [10]) | MBC (Staphylococcus aureus [19]) | MBC (Staphylococcus aureus [20]) | MBC (Staphylococcus aureus [21]) | MBC (Staphylococcus aureus [22])
<=4: Ratio (Escherichia coli [14])
64 µg/mL: MIC (Staphylococcus aureus [2])
> 64 µg/mL: MIC (Candida albicans)
